# Reference: ChEMBL document CHEMBL5506013, “Mitochondria-Selective Dicationic Small-Molecule Ligand Targeting G-Quadruplex Structures for Human Colorectal Cancer Therapy” (J Med Chem, 2024)
# Calls of active or inactive are those of the source. The rule behind the calls is not given here.
# Tests used:
# HCT-116 = experiment: Antiproliferative activity against human HCT-116 cells measured after 48 hrs by MTT assay; type: functional, cell-based; settings: for IC50: HCT-116, 48 h
# Procedure, shortened: (§1)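 Cells exposed to the ligands for 48 h. Viability was read by MTT, and the IC50 was derived from the response.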
# HFF-1 = experiment: (§2) Antiproliferative activity against human HFF-1 cells measured after 48 hrs by MTT assay; type: toxicity, cell-based; settings: hff-1, 48 h, time 48 hrs; procedure, shortened: as §1
# BJ = experiment: (§3) Antiproliferative activity against human BJ cells measured after 48 hrs by MTT assay; type: toxicity, cell-based; settings: bj, 48 h; procedure, shortened: as §1
# Quadruplex DNA [1] = experiment: Binding affinity to mito 29 G4 DNA (unknown origin) at 5 uM by fluorescence titration based analysis; type: nucleic-acid assay
# Procedure, shortened: (§4)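 Oligonucleotides were pre-annealed at 95 °C for 10 min, then cooled slowly. Ligand (5 uM) was mixed with 20 uM DNA in buffer. Emission was collected over 550–800 nm, and enhancement was taken at 650 nm as F/F0.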
# Quadruplex DNA [2] = experiment: Binding affinity to mito 56 G4 DNA (unknown origin) at 5 uM by fluorescence titration based analysis; type: nucleic-acid assay; procedure, shortened: as §4
# Quadruplex DNA [3] = experiment: Binding affinity to mito 132 G4 DNA (unknown origin) at 5 uM by fluorescence titration based analysis; type: nucleic-acid assay; procedure, shortened: as §4
# Quadruplex DNA [4] = experiment: Binding affinity to mito 05-15 G4 DNA (unknown origin) at 5 uM by fluorescence titration based analysis; type: nucleic-acid assay; procedure, shortened: as §4
# Quadruplex DNA [5] = experiment: Binding affinity to mito 05-18 G4 DNA (unknown origin) at 5 uM by fluorescence titration based analysis; type: nucleic-acid assay; procedure, shortened: as §4
# Quadruplex DNA [6] = experiment: Binding affinity to mito 81 G4 DNA (unknown origin) at 5 uM by fluorescence titration based analysis; type: nucleic-acid assay
# Procedure, shortened: (§5)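 Fluorescence titration in buffer. Ligand at 5 uM mixed with 20 uM pre-annealed DNA (95 °C for 10 min, slow cooling). Emission collected at 550-800 nm and monitored at 650 nm. Result reported as fold enhancement F/F0 over ligand alone.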
# Quadruplex DNA [7] = experiment: Binding affinity to mito 78 G4 DNA (unknown origin) at 5 uM by fluorescence titration based analysis; type: nucleic-acid assay; procedure, shortened: as §5
# [8] = Drug uptake in living human HCT-116 cells assessed as increase in fluorescent signal in subnuclear region at 4 uM incubated for 1 hrs by Hoechst33342 staining based analysis; type: ADME, cell-based; settings: hct-116, 1 h
# [9] = Drug uptake in living human HCT-116 cells at 4 uM incubated for 1 hrs by Hoechst33342 staining based analysis; type: ADME, cell-based; settings: hct-116, 1 h
# Quadruplex DNA [10] = experiment: Binding affinity to mito 78 G4 DNA (unknown origin) assessed as dissociation constant measured upto 450 secs by surface plasmon resonance assay; type: nucleic-acid assay
# Quadruplex DNA [11] = experiment: Binding affinity to mito 55 G4 DNA (unknown origin) assessed as dissociation constant measured upto 450 secs by surface plasmon resonance assay; type: nucleic-acid assay
# Procedure, shortened: (§6)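 Surface plasmon resonance in buffer at 25 °C. Four G4-mtDNAs (Mito 78, Mito 55, Mito 29, Mito 0.5-16) and the hairpin HP19 served as substrates. Kd was derived from the sensorgrams.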
# Quadruplex DNA [12] = experiment: Binding affinity to mito 29 G4 DNA (unknown origin) assessed as dissociation constant measured upto 450 secs by surface plasmon resonance assay; type: nucleic-acid assay; procedure, shortened: as §6
# Quadruplex DNA [13] = experiment: Binding affinity to mito 0.5-16 G4 DNA (unknown origin) assessed as dissociation constant measured upto 450 secs by surface plasmon resonance assay; type: nucleic-acid assay; procedure, shortened: as §6
# DNA = experiment: Binding affinity to HP19 DNA (non-G4 DNA) (unknown origin) assessed as dissociation constant measured upto 450 secs by surface plasmon resonance assay; type: nucleic-acid assay; procedure, shortened: as §6
# LoVo = experiment: Antiproliferative activity against human LoVo cells measured after 48 hrs by MTT assay; type: functional, cell-based; procedure, shortened: as §1
# HeLa = experiment: Antiproliferative activity against human HeLa cells measured after 48 hrs by MTT assay; type: functional, cell-based; procedure, shortened: as §1
# HepG2 = experiment: Antiproliferative activity against human HepG2 cells measured after 48 hrs by MTT assay; type: functional, cell-based; settings: HepG2, 48 h; procedure, shortened: as §1
# PANC-1 = experiment: Antiproliferative activity against human PANC-1 cells measured after 48 hrs by MTT assay; type: functional, cell-based; settings: PANC-1, 48 h; procedure, shortened: as §1
# MDA-MB-231 = experiment: Antiproliferative activity against human MDA-MB-231 cells measured after 48 hrs by MTT assay; type: functional, cell-based; settings: MDA-MB-231, 48 h; procedure, shortened: as §1
# [14] = as §2; type: toxicity, cell-based; settings: HFF-1 cells; procedure, shortened: as §1
# [15] = as §3; type: toxicity, cell-based; settings: BJ cells; procedure, shortened: as §1
Kd (Quadruplex DNA [10]) [µM],Kd (Quadruplex DNA [11]) [µM],Kd (Quadruplex DNA [12]) [µM],Kd (Quadruplex DNA [13]) [µM],Kd (DNA) [µM],IC50 (HCT-116) [µM],IC50 (LoVo) [µM],IC50 (HeLa) [µM],IC50 (HepG2) [µM],IC50 (PANC-1) [µM],IC50 (MDA-MB-231) [µM],Structure (SMILES),IC50 at 48 h [14] [µM],IC50 at 48 h [15] [µM],other results
–,–,–,–,–,–,–,–,–,–,–,C[n+]1c(/C=C/c2ccc(N3CCCCC3)cc2)ccc2ccccc21.[I-],–,–,Activity (HCT-116): inactive; Activity (HFF-1): Toxic; Activity (BJ): Toxic; Activity (Quadruplex DNA [1]): Active; Activity (Quadruplex DNA [2]): Active; Activity (Quadruplex DNA [3]): Active; Activity (Quadruplex DNA [4]): Active; Activity (Quadruplex DNA [5]): Active; Activity (Quadruplex DNA [6]): Active; Activity (Quadruplex DNA [7]): Active; Drug uptake [8]: Active; Drug uptake [9]: Not Active
0.08,0.61,0.23,0.25,> 2,19.8,> 40,23.3,> 40,> 40,> 40,C(=C\c1ccc2ccccc2[n+]1CCCCCCCC[n+]1c(/C=C/c2c[nH]c3ccccc23)ccc2ccccc21)/c1c[nH]c2ccccc12,> 40,> 40,–
0.13,0.17,0.15,0.41,> 2,5.4,15,22.1,> 40,20.5,> 40,C(=C\c1ccc2ccccc2[n+]1CCCCCCCC[n+]1c(/C=C/c2ccc(N3CCCC3)cc2)ccc2ccccc21)/c1ccc(N2CCCC2)cc1,31.1,31.4,–
0.03,0.13,0.14,0.11,> 2,17.2,15.4,29.5,> 40,> 40,> 40,CN(C)c1ccc(/C=C/c2ccc3ccccc3[n+]2CCCCCCCC[n+]2c(/C=C/c3ccc(N(C)C)cc3)ccc3ccccc32)cc1,22.7,> 40,–
0.12,0.47,0.24,0.28,1.86,29.2,35.4,> 40,> 40,> 40,> 40,C(=C\c1ccc2ccccc2[n+]1CCCCCCCC[n+]1c(/C=C/c2ccc(N3CCOCC3)cc2)ccc2ccccc21)/c1ccc(N2CCOCC2)cc1,> 40,> 40,–
0.07,0.91,0.72,1.17,> 2,27.4,> 40,> 40,> 40,> 40,> 40,Cc1ccc(/C=C/c2ccc3ccccc3[n+]2CCCCCCCC[n+]2c(/C=C/c3ccc(C)cc3)ccc3ccccc32)cc1,> 40,> 40,–
0.05,0.46,0.34,0.15,> 2,24.7,> 40,> 40,> 40,> 40,> 40,CSc1ccc(/C=C/c2ccc3ccccc3[n+]2CCCCCCCC[n+]2c(/C=C/c3ccc(SC)cc3)ccc3ccccc32)cc1,34.7,> 40,–
1.84,0.22,0.14,> 2,> 2,8,> 40,34.6,37.3,> 40,> 40,C(=C\c1ccc2ccccc2[n+]1CCCCCCCC[n+]1c(/C=C/c2cc3ccccc3[nH]2)ccc2ccccc21)/c1cc2ccccc2[nH]1,> 40,> 40,–
–,–,–,–,–,–,–,–,–,–,–,CCCC[n+]1c(/C=C/c2ccc(N3CCCCC3)cc2)ccc2ccccc21.[I-],–,–,Activity (HCT-116): inactive; Activity (HFF-1): Toxic; Activity (BJ): Toxic; Activity (Quadruplex DNA [1]): Active; Activity (Quadruplex DNA [2]): Active; Activity (Quadruplex DNA [3]): Active; Activity (Quadruplex DNA [4]): Active; Activity (Quadruplex DNA [5]): Active; Activity (Quadruplex DNA [6]): Active; Activity (Quadruplex DNA [7]): Active; Drug uptake [8]: Active; Drug uptake [9]: Not Active
0.29,0.58,0.5,1.02,> 2,> 40,> 40,> 40,> 40,> 40,> 40,C(=C\c1ccc2ccccc2[n+]1CCCCCCCC[n+]1c(/C=C/c2ccccc2)ccc2ccccc21)/c1ccccc1,28.3,> 40,–
0.02,0.52,0.21,0.96,> 2,8.5,> 40,32.1,25.3,> 40,> 40,CCn1c2ccccc2c2cc(/C=C/c3ccc4ccccc4[n+]3CCCCCCCC[n+]3c(/C=C/c4ccc5c(c4)c4ccccc4n5CC)ccc4ccccc43)ccc21,> 40,> 40,–
